Experiments:
Type in all cases: cell-based
[1] = molecular target: T1, E3 ubiquitin-protein ligase Mdm2/Histone deacetylase 1 (Homo sapiens) (UniProt Q00987+Q13547); test: PROTAC activity at MDM2/HDAC1 in human HCT-116 cells assessed as decrease in HDAC1 abundance by measuring remaining activity at 0.1 uM measured after 24 hrs by Western blot analysis (reference value: 100%)
How it was run: (§1)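 HCT116 cells seeded in six-well plates for 24 h, then exposed 24 h to compound (0.01–10 μM) or DMSO in fresh medium. Lysis in Tris-HCl/NaCl/NP-40/Triton X-100 with protease inhibitor. Bradford-normalised 30 μg protein per lane. Quantitative Western blot used specific HDAC1, HDAC2, HDAC3, LSD1 or Sin3a antibodies with IRDye secondaries. Abundance compared with DMSO, n = 2 replicates.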

[2] = molecular target: T2, E3 ubiquitin-protein ligase Mdm2/Histone deacetylase 2 (Homo sapiens) (UniProt Q00987+Q92769); test: PROTAC activity at MDM2/HDAC2 in human HCT-116 cells assessed as decrease in HDAC2 abundance by measuring remaining activity at 1 uM measured after 24 hrs by Western blot analysis (reference value: 100%); how it was run: as §1
T2 sequence (Q00987 whole entry, looked up): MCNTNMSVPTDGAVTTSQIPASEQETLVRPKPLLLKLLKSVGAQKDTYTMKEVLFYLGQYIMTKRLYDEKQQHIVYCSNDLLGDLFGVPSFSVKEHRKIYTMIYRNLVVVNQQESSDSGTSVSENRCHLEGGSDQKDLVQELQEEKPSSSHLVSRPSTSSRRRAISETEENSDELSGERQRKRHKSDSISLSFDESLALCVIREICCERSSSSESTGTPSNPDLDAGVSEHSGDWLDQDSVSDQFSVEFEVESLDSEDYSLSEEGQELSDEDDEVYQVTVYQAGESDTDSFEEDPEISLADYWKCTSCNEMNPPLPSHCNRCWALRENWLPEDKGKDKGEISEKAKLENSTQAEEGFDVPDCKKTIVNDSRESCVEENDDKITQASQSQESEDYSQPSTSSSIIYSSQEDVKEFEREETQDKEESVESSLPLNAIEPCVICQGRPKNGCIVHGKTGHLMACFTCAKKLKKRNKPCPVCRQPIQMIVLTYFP
T2 sequence (Q92769 whole entry, looked up): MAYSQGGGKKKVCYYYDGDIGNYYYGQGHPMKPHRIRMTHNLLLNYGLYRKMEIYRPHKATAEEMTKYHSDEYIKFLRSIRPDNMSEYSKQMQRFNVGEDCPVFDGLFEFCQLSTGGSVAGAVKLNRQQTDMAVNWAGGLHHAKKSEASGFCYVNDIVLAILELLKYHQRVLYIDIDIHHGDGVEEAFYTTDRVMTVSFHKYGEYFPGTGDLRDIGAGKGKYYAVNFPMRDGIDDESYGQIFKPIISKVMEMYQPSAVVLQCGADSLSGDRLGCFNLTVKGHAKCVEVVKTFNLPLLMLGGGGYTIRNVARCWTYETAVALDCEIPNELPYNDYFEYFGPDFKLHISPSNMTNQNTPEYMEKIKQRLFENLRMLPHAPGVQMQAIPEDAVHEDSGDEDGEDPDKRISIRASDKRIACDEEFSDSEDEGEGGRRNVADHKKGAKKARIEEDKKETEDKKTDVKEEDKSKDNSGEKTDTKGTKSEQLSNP

[3] = molecular target: T1, E3 ubiquitin-protein ligase Mdm2/Histone deacetylase 1 (Homo sapiens); test: PROTAC activity at MDM2/HDAC1 in human HCT-116 cells assessed as decrease in HDAC1 abundance by measuring remaining activity at 0.25 uM measured after 24 hrs by Western blot analysis (reference value: 100%); how it was run: as §1
[4] = molecular target: T2, E3 ubiquitin-protein ligase Mdm2/Histone deacetylase 2 (Homo sapiens); test: PROTAC activity at MDM2/HDAC2 in human HCT-116 cells assessed as decrease in HDAC2 abundance by measuring remaining activity at 0.25 uM measured after 24 hrs by Western blot analysis (reference value: 100%); how it was run: as §1
[5] = molecular target: T2, E3 ubiquitin-protein ligase Mdm2/Histone deacetylase 2 (Homo sapiens); test: PROTAC activity at MDM2/HDAC2 in human HCT-116 cells assessed as decrease in HDAC2 abundance by measuring remaining activity at 2.5 uM measured after 24 hrs by Western blot analysis (reference value: 100%); how it was run: as §1
[6] = molecular target: T3, E3 ubiquitin-protein ligase Mdm2/Histone deacetylase 3 (Homo sapiens) (UniProt Q00987+O15379); test: PROTAC activity at MDM2/HDAC3 in human HCT-116 cells assessed as reduction in HDAC3 abundance by measuring remaining activity at 0.05 uM measured after 24 hrs by Western blot analysis
T3 sequence (O15379 whole entry, looked up): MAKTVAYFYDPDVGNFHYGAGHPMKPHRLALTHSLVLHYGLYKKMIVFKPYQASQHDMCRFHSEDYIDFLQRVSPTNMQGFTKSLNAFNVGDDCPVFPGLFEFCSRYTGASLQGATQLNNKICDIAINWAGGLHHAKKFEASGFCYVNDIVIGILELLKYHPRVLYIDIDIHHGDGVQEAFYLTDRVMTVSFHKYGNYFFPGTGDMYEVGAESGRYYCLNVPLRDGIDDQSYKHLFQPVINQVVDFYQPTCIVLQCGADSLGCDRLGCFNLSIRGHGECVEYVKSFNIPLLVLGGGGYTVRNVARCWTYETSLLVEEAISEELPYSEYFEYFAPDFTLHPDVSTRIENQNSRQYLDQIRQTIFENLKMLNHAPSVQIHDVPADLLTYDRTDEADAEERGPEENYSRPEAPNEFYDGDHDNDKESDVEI
T3 sequence (Q00987 whole entry, looked up): as the sequence (Q00987 whole entry, looked up) above
How it was run: (§2)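 HCT116 cells in DMEM with 10% FBS and glutamine/penicillin/streptomycin at 37 °C, 5% CO2. Seeded 4 × 10^5 cells/well, after 24 h treated 24 h with DMSO or compound in fresh medium. Lysed in Tris-HCl/NaCl/NP-40/Triton X-100 buffer with protease inhibitor, Bradford-quantified, 30 μg protein per lane. Quantitative Western blot with specific HDAC1/2/3 antibodies, IRDye secondaries, infrared imaging, versus DMSO. n = 2 replicates.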

[7] = molecular target: T3, E3 ubiquitin-protein ligase Mdm2/Histone deacetylase 3 (Homo sapiens); test: PROTAC activity at MDM2/HDAC3 in human HCT-116 cells assessed as reduction in HDAC3 abundance by measuring remaining activity at 0.5 uM measured after 24 hrs by Western blot analysis; how it was run: as §2
[8] = molecular target: T4, Paired amphipathic helix protein Sin3a (Homo sapiens) (UniProt Q96ST3); test: Induction of SIN3A degradation in human HCT-116 cells assessed as reduction in SIN3A abundance by measuring remaining activity at 0.01 uM measured after 24 hrs by Western blot analysis (reference value: 100%); how it was run: as §1
T4 sequence (whole entry): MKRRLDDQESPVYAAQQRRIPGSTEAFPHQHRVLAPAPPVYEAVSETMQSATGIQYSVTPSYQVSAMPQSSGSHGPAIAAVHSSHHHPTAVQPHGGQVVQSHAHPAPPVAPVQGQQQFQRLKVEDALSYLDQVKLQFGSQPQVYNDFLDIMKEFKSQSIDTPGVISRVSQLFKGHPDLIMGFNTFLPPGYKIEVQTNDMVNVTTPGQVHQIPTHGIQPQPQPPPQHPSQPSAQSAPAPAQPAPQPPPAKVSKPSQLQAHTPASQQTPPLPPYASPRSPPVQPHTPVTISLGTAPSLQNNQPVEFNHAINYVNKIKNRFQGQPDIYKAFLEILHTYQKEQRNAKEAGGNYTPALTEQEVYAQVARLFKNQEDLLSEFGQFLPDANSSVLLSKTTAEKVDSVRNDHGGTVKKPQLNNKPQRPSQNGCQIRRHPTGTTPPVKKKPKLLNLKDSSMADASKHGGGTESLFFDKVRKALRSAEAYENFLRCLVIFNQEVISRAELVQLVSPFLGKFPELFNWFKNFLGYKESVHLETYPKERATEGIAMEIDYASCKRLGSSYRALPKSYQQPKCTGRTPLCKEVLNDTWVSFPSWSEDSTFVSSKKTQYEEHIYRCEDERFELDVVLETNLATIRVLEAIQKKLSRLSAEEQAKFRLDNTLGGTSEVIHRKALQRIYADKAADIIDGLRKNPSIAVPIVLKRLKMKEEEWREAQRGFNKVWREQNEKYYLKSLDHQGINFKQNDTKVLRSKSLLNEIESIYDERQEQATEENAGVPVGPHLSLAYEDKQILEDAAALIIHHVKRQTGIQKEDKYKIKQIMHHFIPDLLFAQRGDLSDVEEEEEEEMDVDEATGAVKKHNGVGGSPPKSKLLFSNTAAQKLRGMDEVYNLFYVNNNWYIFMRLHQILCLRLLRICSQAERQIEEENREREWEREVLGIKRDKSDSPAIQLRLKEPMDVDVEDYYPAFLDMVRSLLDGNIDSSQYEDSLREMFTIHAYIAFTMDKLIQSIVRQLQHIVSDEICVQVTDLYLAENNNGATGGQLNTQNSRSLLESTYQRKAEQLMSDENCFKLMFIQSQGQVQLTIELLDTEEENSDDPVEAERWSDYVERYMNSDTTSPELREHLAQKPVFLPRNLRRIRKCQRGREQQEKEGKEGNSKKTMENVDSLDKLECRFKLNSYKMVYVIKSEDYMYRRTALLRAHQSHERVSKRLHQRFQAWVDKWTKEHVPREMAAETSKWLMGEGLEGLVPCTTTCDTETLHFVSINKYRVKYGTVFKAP

[9] = molecular target: T4, Paired amphipathic helix protein Sin3a (Homo sapiens); test: Induction of SIN3A degradation in human HCT-116 cells assessed as reduction in SIN3A abundance by measuring remaining activity at 0.025 uM measured after 24 hrs by Western blot analysis (reference value: 100%); how it was run: as §1
[10] = molecular target: T4, Paired amphipathic helix protein Sin3a (Homo sapiens); test: Induction of SIN3A degradation in human HCT-116 cells assessed as reduction in SIN3A abundance by measuring remaining activity at 1 uM measured after 24 hrs by Western blot analysis (reference value: 100%); how it was run: as §1
[11] = molecular target: T4, Paired amphipathic helix protein Sin3a (Homo sapiens); test: Induction of SIN3A degradation in human HCT-116 cells assessed as reduction in SIN3A abundance by measuring remaining activity at 2.5 uM measured after 24 hrs by Western blot analysis (reference value: 100%); how it was run: as §1
[12] = molecular target: Lysine-specific histone demethylase 1A (Homo sapiens) (UniProt O60341); test: Induction of LSD1 degradation in human HCT-116 cells assessed as reduction in LSD1 abundance by measuring remaining activity at 0.01 uM measured after 24 hrs by Western blot analysis (reference value: 100%); how it was run: as §1

T1 sequence (Q00987 whole entry, looked up): as the sequence (Q00987 whole entry, looked up) above
T1 sequence (Q13547 whole entry, looked up): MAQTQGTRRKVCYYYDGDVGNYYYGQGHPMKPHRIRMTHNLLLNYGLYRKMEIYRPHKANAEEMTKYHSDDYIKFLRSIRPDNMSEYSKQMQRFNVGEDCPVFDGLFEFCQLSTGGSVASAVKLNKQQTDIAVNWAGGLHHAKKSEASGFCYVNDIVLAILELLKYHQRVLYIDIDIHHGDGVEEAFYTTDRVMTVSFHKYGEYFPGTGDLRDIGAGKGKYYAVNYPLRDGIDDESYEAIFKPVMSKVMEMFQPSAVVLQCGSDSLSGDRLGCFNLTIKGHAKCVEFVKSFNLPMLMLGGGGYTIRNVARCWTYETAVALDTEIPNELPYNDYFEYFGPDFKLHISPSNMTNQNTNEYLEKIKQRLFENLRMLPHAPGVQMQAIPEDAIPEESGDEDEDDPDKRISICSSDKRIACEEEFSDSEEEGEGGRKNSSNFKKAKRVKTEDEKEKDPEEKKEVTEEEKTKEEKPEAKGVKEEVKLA

Activity [1]: 84% | Activity [2]: 69% | Activity [3]: 70% | Activity [4]: 90% | Activity [5]: 72% | Activity [6]: 105% | Activity [7]: 106% | Activity [8]: 104% | Activity [9]: 100% | Activity [10]: 70% | Activity [11]: 57% | Activity [12]: 104%
SMILES: COc1cc(C(=O)NCCOCCOCCOCCOCCC(=O)Nc2ccc(C(=O)Nc3ccccc3N)cc2)ccc1NC(=O)[C@@H]1N[C@@H](CC(C)(C)C)[C@](C#N)(c2ccc(Cl)cc2F)[C@H]1c1cccc(Cl)c1F

— ChEMBL document CHEMBL5357024, “MDM2 Antagonist Idasanutlin Reduces HDAC1/2 Abundance and Corepressor Partners but Not HDAC3” (ACS Med Chem Lett, 2024)
